Measured values taken from PMC2843942 (Journal of the American Chemical Society, 2010).
Like-named read-outs stand apart in the source and are kept apart here. One block for each compound: values may come before it.

Key:
GST-LSD1 [1] = target: T1, GST-LSD1 (Homo sapiens, UniProt O60341); details: cited from earlier work; for inactivation of LSD1: result in words
GST-LSD1 (aa 171-852) [2] = target: GST-LSD1 (aa 171-852) (UniProt O60341); test: enzyme inactivation kinetics
GST-LSD1 [3] = target: T1, GST-LSD1; test: peroxidase-coupled assay; format: biochemical; details: for KI (inactivation): 185 nM GST-LSD1, 240 µM substrate, extrapolated to zero substrate, Kitz-Wilson; for k(inact): 185 nM GST-LSD1, Kitz-Wilson analysis; for time-dependent inactivation of LSD1: result in words
GST-LSD1 [4] = target: T1, GST-LSD1; test: Amplex Red horseradish peroxidase coupled assay detecting H2O2; format: biochemical
How it was run: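 Human GST-LSD1 (aa 171–852) from E. coli, at 25 nM, in 50 mM HEPES pH 7.5 with 0.1 mM Amplex Red and 0.76 µM horseradish peroxidase. Dimethyl-Lys-4 H3-21 substrate started 150 µL reactions, aerobic, at 25 °C. For inactivation, test compound and substrate (600 µM final) were added together. H2O2 was followed at 571 nm (ε 52,000 M−1 cm−1) from initial velocities.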

[5] = system: methylation of Lys-4 of histone H3 in α-23 cells; details: 10 µM phenelzine, one hour, ChIP
[6] = system: TSHalpha luciferase reporter in α-23 cells derived from GH3 cells; details: 10 µM phenelzine, 24 hours, with or without 0.1 µM T3
GST-LSD1 [7] = target: T1, GST-LSD1; details: 500 µM phenelzine, 30 min preincubation, 10 µM substrate
GST-LSD1 (aa 171-852) [8] = target: GST-LSD1 (aa 171-852) (UniProt O60341); test: enzyme inhibition kinetics
[9] = 25 nM LSD1, 600 µM substrate, Amplex Red

Compound: exo-cyclopropyl-Lys-4 H3-21 [compound 6]
- inactivation of LSD1 (GST-LSD1 [1]): did not inactivate LSD1
- Ki (GST-LSD1 [1]; reversible inhibitor, estimated, obtained previously): 2700 ± 740 nM

- Ki(inact) (GST-LSD1 (aa 171-852) [2]): 0.00435 µM
Compound: hydrazino-Lys-4 H3-21 (18) (from UniProt P68431 2-22) (peptide)

- Ki(inact) (GST-LSD1 (aa 171-852) [2]): 0.763 µM
Compound: trans-3-chloroallyl-Lys-4 H3-21 (4) (from UniProt P68431 2-22) (peptide)

- kcat (GST-LSD1 [3]; GST-LSD1 with this substrate, 185 nM enzyme): 4.5 ± 0.1 min⁻¹
- Km (GST-LSD1 [3]; substrate of GST-LSD1, 185 nM enzyme, pH 7.5, 25 °C): 21 ± 2 µM
- kcat (GST-LSD1 [4]; GST-LSD1 with this substrate, 25 nM enzyme, Amplex Red): 3.5 ± 0.2 min⁻¹
- Km (GST-LSD1 [4]; substrate of GST-LSD1, 25 nM enzyme, Amplex Red): 20 ± 3 µM
Compound: dimethyl-Lys-4 H3-21 [reference compound]

- kinact/Ki(inact) fold difference from peptide 2 (GST-LSD1 [3]): ≤ 5 fold
- KI (inactivation) (GST-LSD1 [3]): 955 ± 150 nM
- k(inact) (GST-LSD1 [3]): 0.545 ± 0.038 min⁻¹
Compound: cis-3-chloroallyl-Lys-4 H3-21 [compound 3]
- time-dependent inactivation of LSD1 (GST-LSD1 [3]): time- and concentration-dependent inactivation

- KI (inactivation) (GST-LSD1 [3]): 763 ± 120 nM
- k(inact) (GST-LSD1 [3]): 0.128 ± 0.0087 min⁻¹
Compound: trans-3-chloroallyl-Lys-4 H3-21 [compound 4]
- time-dependent inactivation of LSD1 (GST-LSD1 [3]): time- and concentration-dependent inactivation

Compound: hydrazino-Lys-4 H3-21 [compound 18]
- time-dependent inactivation of LSD1 (GST-LSD1 [3]): highly potent time-dependent inhibitor
- fold more efficient in inhibiting demethylation than propargylamine-H3 derivatives (GST-LSD1 [4]): more than 20 fold
- KI (inactivation) (GST-LSD1 [4]; [9]): 4.35 ± 0.86 nM
- k(inact) (GST-LSD1 [4]; [9]): 0.247 ± 0.018 min⁻¹
- fold more potent than 2 as LSD1 inactivator (GST-LSD1 [4]; versus N-methylpropargylamine peptide 2): approximately 25 fold

- demethylation of H3-21 dimethyl-Lys substrate peptide by treated LSD1 (GST-LSD1 [7]): unable to induce loss of a methyl group
- k(inact) (GST-LSD1 [3]): 0.955 ± 0.085 min⁻¹
Compound: NNCCc1ccccc1 [phenelzine, phenethylhydrazine]
- mono and dimethylation of Lys-4 H3 at TSHalpha reporter region [5]: enhanced
- trimethylation level of Lys-4 H3 at TSHalpha reporter region [5]: unaffected
- luciferase activity of TSHalpha reporter [6]: increases luciferase activity both in the absence and presence of T3

- Ki (GST-LSD1 (aa 171-852) [8]): 24.2 µM
Compound: endo-dimethylcyclopropyl-Lys-4 H3-21 (8) (from UniProt P68431 2-22) (peptide)

- Ki(inact) (GST-LSD1 (aa 171-852) [2]): 0.955 µM
Compound: cis-3-chloroallyl-Lys-4 H3-21 (3) (from UniProt P68431 2-22) (peptide)

Compound: propargyl-Lys-4 H3-21 [compound 1]
- KI (inactivation) (GST-LSD1 [1]; obtained previously): 775 ± 160 nM
- k(inact) (GST-LSD1 [1]; obtained previously): 0.304 ± 0.033 min⁻¹

- Ki (GST-LSD1 (aa 171-852) [8]): 6.11 µM
Compound: endo-cyclopropyl-Lys-4 H3-21 (7) (from UniProt P68431 2-22) (peptide)

Compound: C#CCN(C)Cc1ccccc1 [pargyline, reference compound]
- inactivation of LSD1 (GST-LSD1 [1]): failed in subsequent studies to appreciably inactivate LSD1
